# Compound activity: PubChem, several laboratories
# The list is not random: actives were taken first. Their share in the collection is about 2.5%.
# MC4R ag barr – activates human MC4R beta-arrestin recruitment | P32245 | U2OS MC4R beta-arrestin complementation, luminescence; percent of melanotan II response, DMSO zero | activation, % at 8.9 µM | 0.98% of 360,000 active | AID 540308;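 active = activation above a per-plate cutoff, the mean activation of sample wells on that plate plus 3 SD, cut at about 8% in these data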
# Target sequence (P32245 whole entry, looked up): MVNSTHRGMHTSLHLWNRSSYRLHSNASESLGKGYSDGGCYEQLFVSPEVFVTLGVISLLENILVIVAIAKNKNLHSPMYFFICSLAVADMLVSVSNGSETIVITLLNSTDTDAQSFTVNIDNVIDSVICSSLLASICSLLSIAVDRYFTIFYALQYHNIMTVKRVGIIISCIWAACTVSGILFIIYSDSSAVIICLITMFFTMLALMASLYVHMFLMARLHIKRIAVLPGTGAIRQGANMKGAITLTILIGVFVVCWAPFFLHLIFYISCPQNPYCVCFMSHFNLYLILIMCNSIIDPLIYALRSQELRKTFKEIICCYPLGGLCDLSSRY
# NLRP3 yeast inh – inhibitors of NALP3 inflammasome in yeast | Yeast reconstituted NLRP3/ASC/caspase-1, beta-gal luminescence, 24 h | inhibition, % at 10 µM | 0.39% of 330,000 active;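 active = inhibition of 50% or more; inactive = inhibition below 50%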;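 note: plate controls were induced DMSO wells for no effect and uninduced yeast grown without galactose for full effect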
# TbMetRS inhib – Trypanosoma brucei MetRS inhibition; purified T. brucei MetRS, ATP depletion, Kinase-Glo luminescence; inhibition, % at 11.9 µM; 0.4% of 360,000 active; AID 624268;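 active = inhibition above a per-plate cutoff of the control wells' mean inhibition plus 3 SD, cut at about 5.5% in these data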;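 note: 0% = DMSO wells median and 100% = median of wells with control inhibitor compound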
#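 assay system = parasite MetRS enzyme | timing = 15 min preincubation, 2 h reaction, all 25 °C | evaluation = percent inhibition relative to median high and low control wells | medium = HEPES buffer containing pyrophosphatase, BSA, spermine, DTT | compound = single dose, 11.9 µM final nominal, 0.9% final DMSO | detection = Kinase-Glo luminescence, ATP depletion format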
# Bfl-1 A1 inh – inhibitors of the anti-apoptotic protein A1, read as caspase activation | 0.066% of 330,000 active | MEF A1-2A-BIM cells, Caspase-Glo 3/7 luminescence, 3 h; percent of clofoctol response, vehicle zero | caspase activation, % (concentration not given with the values);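 active = over half of replicate activation scores above 10%, or exactly half above 10 with the replicate mean above 10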
# MC4R antagonist – human MC4R antagonism in cAMP assay; MC4R-expressing cells, MTII-stimulated cAMP, LANCE TR-FRET; P32245; 0.48% of 360,000 active; inhibition, % at 6.5 µM;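 active = inhibition above its plate's cutoff, the mean of tested wells on that plate plus 3 SD, cut at about 29% in these data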;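 note: 0% = Melanotan II alone and 100% = Melanotan II plus saturating MCL0020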
#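 Assay system: human MC4R-expressing U2OS cells; reagent: Melanotan II stimulation of cells; dosing: 6.5 µM single dose; timing: compound 30 min, challenge 1 h, detection 1 h; signal: TR-FRET cAMP assay; replicates: one well per compound, no replicates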
# NALP1 inh – NALP1 inhibition; S. cerevisiae NALP1/ASC/caspase-1 growth, X-gal OD620, 72 h; inhibition, % at 10 µM; 0.61% of 280,000 active; in the data active = inhibition mostly above about 24%, no sharp cut-off; inactive = mostly below about 32%
# Tb MetRS conf – confirmation of Trypanosoma brucei MetRS inhibitors; shares compounds with TbMetRS inhib; 93% of 1,400 active; AID 624412; T. brucei MetRS enzyme, luminescence (ATP depletion); inhibition, % at 11.9 µM; in the data active = inhibition above about 7%
# Jurkat tox – kills Jurkat cells in T. brucei MetRS counterscreen. shares compounds with TbMetRS inhib. Jurkat cells viability, ATP luminescence. inhibition, % at 8.3 µM. 12% of 1,400 active. AID 624413; in the data active = inhibition above about 15%;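 note: 0% = vehicle and 100% = reference inhibitor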
# TbMetRS FP orth – T. brucei MetRS inhibition, orthogonal assay; shares compounds with TbMetRS inhib; purified T. brucei MetRS, fluorescence polarization; inhibition, % at 11.9 µM; 44% of 1,400 active; AID 651607; in the data active = inhibition above about 17%;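 note: 0% = vehicle wells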
# An asterisk follows results filed as active; nt = no result given.
SMILES,MC4R ag barr,NLRP3 yeast inh,TbMetRS inhib,Bfl-1 A1 inh,MC4R antagonist,NALP1 inh,Tb MetRS conf,Jurkat tox,TbMetRS FP orth
CN1C[C@@H]2[C@@H]3C(=O)N(C)C(=O)[C@@H]3[C@](C)(C1=O)N2C(=O)c1ccc(Br)cc1,-3,nt,0,nt,2,nt,nt,nt,nt
Cn1c2ccccc2c(=O)c2c(=O)n(C3CCCCCC3)c(C3CCCCC3)nc21,-1,nt,0,nt,10,45,nt,nt,nt
N#Cc1ccccc1CSc1ccc(-c2nc3ccccc3[nH]2)cn1,-1,12,11*,-6,7,24,24*,12,21*
COc1ccc(C(=S)N2CCOCC2)cc1OC(=O)c1ccc([N+](=O)[O-])cc1,1,18,-1,1,8,16,nt,nt,nt
Cc1ccc(N2CC(C(=O)Nc3ccc(S(=O)(=O)N4CCOCC4)cc3)CC2=O)cc1 (stereo not drawn),-1,14,0,0,10,0,nt,nt,nt
Cc1ccc(-c2noc(COC(=O)c3ccco3)n2)cc1,1,17,0,-6,15,nt,nt,nt,nt
Cc1ccc2nc(SCc3nnc(-c4ccccc4Br)o3)[nH]c2c1,-2,24,7.8*,0,2,5,11*,5,7
CC(C)COC(=O)Nc1nnc(Cc2ccccc2)s1,0,37,10*,0,6,-15,3,5,4
COc1cccc(NC(=O)CN(C)C(=O)c2c(C)nn(-c3ccccc3)c2Cl)c1,-2,17,0,-1,4,nt,nt,nt,nt
COc1ccc(CCC2=NCCN2C(CC(C)C)c2nc3ccccc3[nH]2)cc1 (stereo not drawn),nt,nt,12*,nt,nt,nt,20*,7,5
C#CCN(C)CCCOc1ccc(Cl)cc1Cl,1,46,7.3*,0,4,56*,18*,6,3
O=C(CN1CCOCC1)Nc1ncc(Cc2ccccc2Cl)s1,-2,16,0,0,5,27,nt,nt,nt
COc1cc(/C=C/C(=O)OCC(=O)N2CCCC2)ccc1OCC#N,-1,0,0,0,-5,nt,nt,nt,nt
CCc1ccc(OCC(=O)NNC(=O)c2ccc(-n3cncn3)c([N+](=O)[O-])c2)cc1,-1,nt,5.9*,nt,13,nt,35*,-8,17*
C=CCNc1ncnc2ccccc12,-2,16,0,0,-5,5,nt,nt,nt
Cc1ccc2[nH]c3c(NCCCN4CCCC4=O)ncnc3c2c1,-1,14,21*,0,-3,23,36*,2,25*
O=C(Nc1ccc(Cl)cc1)Nc1ccccc1CC[N+](=O)[O-],0,12,37*,0,5,-4,66*,4,30*
Fc1ccccc1NC(=S)NCCc1cccc(Cl)c1,-3,16,6.0*,0,3,30*,17*,6,9
O=C(COC(=O)CC1CC2CCC1C2)Nc1ccccc1[N+](=O)[O-] (stereo not drawn),5,27,0,3,6,nt,nt,nt,nt
O=C(CCNC(=O)c1ccc(Br)cc1)OCc1ccccc1Cl,-1,17,7.0*,1,15,nt,34*,-4,19*
CC1CC(=O)Nc2ccccc2N1C(=O)COc1cc(Cl)ccc1Cl (stereo not drawn),-3,16,0,0,9,nt,nt,nt,nt
O=C(Cn1cnc2ccccc21)Nc1ccc(F)c(F)c1,-2,10,17*,0,-7,-1,30*,2,12
CCN(CC)C(=O)C1=C(C)N(CCC2=CCCCC2)C(=O)C(CC(=O)NCCCN(C)C)C1 (stereo not drawn),0,nt,-1,nt,1,nt,nt,nt,nt
